The values that follow come from ChEMBL document CHEMBL2034950, “Sphingolipid analogues inhibit development of malaria parasites” (ACS Med Chem Lett, 2012).

Data set [1] relates to Plasmodium falciparum. The data set can be described thus: Antimalarial activity against chloroquine-sensitive Plasmodium falciparum D6 infected in O-positive human RBC assessed as [3H]-hypoxanthine incorporation after 48 hrs by scintillation counting in presence of BSA. Type of data set: functional, organism-based.
In data set [2] the test system is Plasmodium falciparum. The data set can be described thus: Antimalarial activity against chloroquine-resistant Plasmodium falciparum W2 infected in O-positive human RBC assessed as [3H]-hypoxanthine incorporation after 48 hrs by scintillation counting in presence of BSA. Type of data set: functional, organism-based.
Data set [3] has as its system Plasmodium knowlesi. Briefly: Antimalarial activity against Plasmodium knowlesi infected in rhesus monkey RBC assessed as [3H]-hypoxanthine incorporation after 12 hrs by scintillation counting. Type of data set: functional, organism-based. The procedure, abridged:
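Dose-response assay of in vitro parasite growth and replication in red blood cells, read as [³H]-hypoxanthine uptake. IC50 values were derived, with the error given as standard deviation.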

The subject of data set [4] is Plasmodium falciparum. The data set can be described thus: Antimalarial activity against chloroquine-sensitive Plasmodium falciparum D6 infected in O-positive human RBC assessed as [3H]-hypoxanthine incorporation after 48 hrs by scintillation counting. It is filed as functional, organism-based. The procedure, abridged: (§1)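 Growth inhibition in vitro by [3H]-hypoxanthine uptake in parasitized RBCs; dose-response runs to derive IC50.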

Data set [5] can be described thus: Cytotoxicity against human HFF1 cells at 50 uM after 72 hrs by SRB assay. It is filed as cell-based. Particulars: hff-1, 72 h. The procedure, abridged: (§2)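 Human foreskin fibroblasts (HFF-1) were seeded at 20,000 cells per plate, incubated with compound at 10 or 50 μM for 72 h, and read by sulforhodamine B assay.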
In data set [6] the test system is Plasmodium falciparum. The data set can be described thus: Antimalarial activity against chloroquine-resistant Plasmodium falciparum W2 infected in O-positive human RBC assessed as [3H]-hypoxanthine incorporation after 48 hrs by scintillation counting. Type of data set: functional, organism-based. The method in brief: as §1
Data set [7] can be described thus: Cytotoxicity against human HFF1 cells at 10 uM after 72 hrs by SRB assay. Particulars: hff-1, 72 h. Type of data set: cell-based. The procedure, abridged: as §2
Data set [8] deals with Plasmodium falciparum. The data set can be described thus: Antimalarial activity against chloroquine-resistant Plasmodium falciparum W2 infected in O-positive human RBC assessed as aberrant form of trophozoite-stage parasites at 546.94 ng/mL after 28 to 48 hrs by Giemsa staining-based microscopic analysis. Type of data set: functional, organism-based.
Data set [9] relates to Plasmodium falciparum. Briefly: Antimalarial activity against chloroquine-resistant Plasmodium falciparum W2 infected in O-positive human RBC assessed as ring-stage parasites at 546.94 ng/mL after 48 hrs by Giemsa staining-based microscopic analysis (reference value: 87.9%). It is filed as functional.
Data set [10] concerns Plasmodium falciparum. Briefly: Antimalarial activity against chloroquine-resistant Plasmodium falciparum W2 infected in O-positive human RBC assessed as schizont-stage parasites at 546.94 ng/mL after 48 hrs by Giemsa staining-based microscopic analysis (reference value: 8.05%). Type of data set: functional.
Data set [11] deals with Plasmodium falciparum. Briefly: Antimalarial activity against chloroquine-resistant Plasmodium falciparum W2 infected in O-positive human RBC assessed as trophozoite-stage parasites at 546.94 ng/mL after 48 hrs by Giemsa staining-based microscopic analysis (reference value: 4.2%). It is filed as functional.
The subject of data set [12] is Plasmodium falciparum. Briefly: Antimalarial activity against chloroquine-resistant Plasmodium falciparum W2 infected in O-positive human RBC assessed as parasitemia at 546.94 ng/mL after 48 hrs by Giemsa staining-based microscopic analysis. It is filed as functional.
In data set [13] the test system is Plasmodium falciparum. Briefly: Antimalarial activity against chloroquine-resistant Plasmodium falciparum W2 infected in O-positive human RBC assessed as aberrant form of ring-stage parasites at 546.94 ng/mL after 28 to 48 hrs by Giemsa staining-based microscopic analysis. It is filed as functional, organism-based.
Data set [14] is described as follows: Apparent volume of distribution during terminal phase in mouse RBC at 30 mg/kg, po QD. Type of data set: ADME, organism-based, Erythrocyte. The arrangement: dose 30 mg/kg, route oral. As to conditions: red blood cells (RBC), read-out: Vz/F. The procedure, abridged:
(§3)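 Mice were dosed orally once daily at 30 mg/kg for five days. Drug levels were followed over time in plasma and in red blood cells on day 1 and on day 5 of dosing.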

Data set [15] can be described thus: Half life in mouse plasma at 30 mg/kg, po QD. It is filed as ADME, organism-based. The arrangement: dose 30 mg/kg, route oral. The method in brief:
as §3

The nature of data set [16]: Tmax in mouse plasma at 30 mg/kg, po QD. Type of data set: ADME, organism-based. The arrangement: dose 30 mg/kg, route oral. The method in brief: as §3
The nature of data set [17]: Ratio of drug uptake in mouse RBC to mouse plasma at 30 mg/kg, po QD. It is filed as ADME, organism-based. As to conditions: red blood cells (RBC) / plasma. The arrangement: dose 30 mg/kg, route oral. The procedure, abridged:
as §3

The nature of data set [18]: AUC (0 to infinity) in mouse plasma at 30 mg/kg, po QD. Type of data set: ADME, organism-based. The arrangement: time infinity, dose 30 mg/kg, route oral. The method in brief:
as §3

Data set [19] concerns Plasma. The data set can be described thus: Apparent volume of distribution during terminal phase in mouse plasma at 30 mg/kg, po QD. It is filed as ADME, organism-based. The arrangement: dose 30 mg/kg, route oral. Particulars: in vivo. The procedure, abridged:
as §3

Data set [20] is described as follows: Half life in mouse RBC at 30 mg/kg, po QD. It is filed as ADME, organism-based, Erythrocyte. The arrangement: dose 30 mg/kg, route oral. Particulars: red blood cells (RBC). The method in brief: as §3
Data set [21] can be described thus: Cmax in mouse RBC at 30 mg/kg, po QD. Type of data set: ADME, organism-based, Erythrocyte. The arrangement: dose 30 mg/kg, route oral. As to conditions: red blood cells (RBC). The procedure, abridged:
as §3

Data set [22] can be described thus: Cmax in mouse plasma at 30 mg/kg, po QD. Type of data set: ADME, organism-based. The arrangement: dose 30 mg/kg, route oral. The procedure, abridged:
as §3

A short description of data set [23]: AUC (0 to infinity) in mouse RBC at 30 mg/kg, po QD. The arrangement: time infinity, dose 30 mg/kg, route oral. Type of data set: ADME, organism-based, Erythrocyte. As to conditions: red blood cells (RBC). The method in brief: as §3

Each structure is given as a SMILES string. Active and inactive are the calls of the source. The rule behind the calls is not given here.

As to `CCCCCCCCCCCCCC(O)C/C(=N\O)C(C)(C)N` (racemic), the IC50 in data set [1] was found to be 7.44 µM; in [2] it was 10 µM.

Turning to `CCCCCCCCCCCCC[C@H](O)C[C@H](O)[C@@H]1CCCN1`, the half-inhibitory concentration (IC50) in data set [3] amounted to 6.3 µM; in [4] it was 9.7 µM; in data set [6], 4.4 µM. Further, the Activity result is reported as “Toxic” in data set [5] and “Non-toxic” in data set [7].

Regarding `CCCCCCCC(F)(F)CCCCC[C@H](O)C[C@H](O)[C@H](C)NC`, the IC50 was 7.3 µM in data set [4] and 2.4 µM in [6]. Moreover, the values for the Activity result in data set [5] and in data set [7] were “Toxic” and “Non-toxic”, respectively.

As to `CCCCCCCCCCCCC[C@H](O)C[C@H](O)[C@H](C)NC`, the outcome in [8] and in [13] was Active. Also, the 50% inhibitory concentration (IC50) stood at 1.7 µM in [1]; 1.7 µM in data set [3]; 4.7 µM in [4]; 1.6 µM in [6]; 0.9 µM in data set [2]. For the same compound, the Activity in [9] was 41.9%; in data set [5] it was “Toxic”; in data set [10], 18.9%; in [7], “Non-toxic”; in data set [11] it was 39.2%; in [12] it was 1.3%.

With `CCCCCCCCCCCCC[C@H](O)C[C@@H](O)[C@H](C)NC`, the half-inhibitory concentration (IC50) in data set [4] came out at 14.6 µM; in data set [6], 8.1 µM. Moreover, the Activity result in [5] is listed as “Toxic”; in data set [7], “Non-toxic”.

For the compound `CCCCCCCCCCCCC[C@H](O)C[C@H](O)[C@H](C)N(C)C`, the IC50 in [3] came to 6.8 µM; in data set [4] it was 7 µM; in [6] it was 4.4 µM. Besides, the values for the Activity result in data set [5] and in data set [7] were “Toxic” and “Non-toxic”, respectively.

For `CCCCCCCCCCCCCCCC(=O)N[C@@H](C)[C@@H](O)C[C@@H](O)CCCCCCCCCCCCC`, the result in [3], in data set [4] and in data set [6] was inactive. Also, the values for the Activity result in data set [5] and in data set [7] were “Toxic” and “Non-toxic”, respectively.

Regarding `CCCCCCCCCCCCC[C@@H](O)C[C@H](O)C(C)(C)N` (racemic), the figures for the IC50 in data set [1] and in data set [2] were 4.1 µM and 7.4 µM, respectively.

Consider `CCCCCCCCCCCCC[C@H](O)C[C@H](O)C(C)(C)N` (racemic), for which the IC50 was found to be 5.2 µM in data set [1] and 4.7 µM in [2].

On to `CCCCCCCCCCCCC[C@H](O)C[C@@H](O)[C@H](C)N`, for which the results for the concentration for half-maximal inhibition (IC50) in [3], in data set [4] and in data set [6] were 20.3 µM, 17.8 µM and 9.2 µM, respectively. Besides, the Activity result in data set [5] was “Toxic”; in data set [7], “Non-toxic”.

For the compound `CCCCCCCCCCCCC[C@H](O)C[C@H](O)[C@H](C)N` [ENIGMOL], the IC50 in data set [1] amounted to 5.3 µM; in [3], 10.5 µM; in data set [4] it was 12.6 µM; in [6] it was 7.4 µM; in [2] it was 9.2 µM. For the same compound, in [14], the Vd/F amounted to 25 L/kg. Moreover, the half-life was 10.7 h in [15] and 8.9 h in [20]. For the same compound, the Activity entry in data set [5] is “Toxic”; in data set [7], “Non-toxic”. Besides, the Tmax in data set [16] was 2 h. In data set [17], the Kp came to 3. Also, the results for the total exposure AUC(0-inf) in [18] and in data set [23] were 14.4 µM·h and 50.7 µM·h, respectively. Moreover, in [19], the Vz/F worked out at 4.4 L/kg. Moreover, the maximum concentration (Cmax) in data set [21] stood at 3300 nM; in data set [22], 1100 nM.

As for `CCCCCCCC(F)(F)CCCCC[C@H](O)C[C@H](O)[C@H](C)N`, the values for the concentration for half-maximal inhibition (IC50) in data set [4] and in data set [6] were 12.7 µM and 5.6 µM, respectively. In addition, the figures for the Activity entry in [5] and in data set [7] were “Toxic” and “Non-toxic”, respectively.

Consider `O[C@@H](c1cc(C(F)(F)F)nc2c(C(F)(F)F)cccc12)[C@H]1CCCCN1` (relative stereo) [(S,R)-MEFLOQUINE], for which the IC50 in data set [3] turned out to be 0.04 µM; in data set [2], 0.0004 µM.

With `CCCCCCCCCCCCC[C@@H](O)C[C@H](O)[C@H](C)N`, the concentration for half-maximal inhibition (IC50) in data set [3] stood at 17.6 µM; in data set [4], 12.7 µM; in [6] it was 8.2 µM. The figures for the Activity entry in data set [5] and in data set [7] were “Toxic” and “Non-toxic”, respectively.

As for `CCCCCCCCCCCCC[C@H](O)C[C@H](O)C(C)(C)NC` (racemic), the IC50 amounted to 0.7 µM in [1] and 0.25 µM in data set [2].

Take `CCCCCCCCCCCCC[C@@H](O)C[C@H](O)C1(N)CC1` (racemic): the results for the IC50 in data set [1] and in [2] were 11.2 µM and 7.2 µM, respectively.

On to `CCCCCCCCCCCCC[C@H](O)C[C@H](O)[C@H](C)NC(C)=O`, for which the result in data set [3] was inactive. In addition, the IC50 came to 11.1 µM in [4] and 13.1 µM in data set [6]. Besides, the Activity result in data set [5] is given as “Toxic”; in data set [7], “Non-toxic”.

Regarding `CCCCCCCCCCCCC[C@H](O)C[C@H](O)C1(N)CC1` (racemic), the IC50 in data set [1] stood at 5.5 µM; in [2] it was 9.9 µM.

Take `CCCCCCCCCCCCCC(O)CC(=O)C(C)(C)N` (racemic): the values for the IC50 in data set [1] and in [2] were 2.5 µM and 2.6 µM, respectively.
